Results published in paper PMC4720131 (ACS Chemical Biology, 2015).

System: HIV-1 Gag-Pol/Gag (frameshifting)
Assay: Western blot of virion proteins, ratio p160 to p24+p55
Type: cell-based
Details: protease inhibitor control
Summary of the method: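 Virions came from HEK293T producer cells transfected with an NL4-3 proviral vector (nef replaced by GFP, env deleted) plus VSV-G plasmid at 1:0.5. Test compound added 4 h post-transfection, media harvested at 24 h and 0.45-μm filtered. Virion proteins run on SDS-PAGE and blotted with anti-p24 to detect p24, p55 and p160. p160/(p24+p55) ratio taken by scanning densitometry. Indinavir served as protease-inhibitor control.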

CC(C)(C)NC(=O)[C@@H]1CN(Cc2cccnc2)CCN1C[C@@H](O)C[C@@H](Cc1ccccc1)C(=O)N[C@H]1c2ccccc2C[C@H]1O [Indinavir, indinavir]
effect on p160 on virion blot (in words): No buildup of p160 was observed
